# Assay results from different studies.
# Compare with care: the assays were run in different laboratories.
# Target: Wee1-like protein kinase (WEE1, Homo sapiens, UniProt P30291)
SMILES,assay,setting,remaining binding [%]
N[C@@H]1CCN(c2nccc(-c3cnn4ncccc34)n2)C1,binding,1 µM,100
Nc1ncc2c(n1)-c1c([nH]c3ccc(C#CC4CC4)cc13)CCCC2,"binding, competition with immobilised ligand",1 µM,87
C[C@@H]1CCN(c2nccc(-c3cnn4ncccc34)n2)C1,binding,1 µM,100
COc1cnc(Nc2cccc(S(N)(=O)=O)c2)nc1N1CCN(c2ccccc2)CC1,"binding, competition with immobilised ligand",1 µM,100
O=C(c1ccc(Nc2ncc(Cl)c(-c3cc4ccccc4s3)n2)cc1)N1CCC(N2CCCC2)CC1,"binding, competition with immobilised ligand",1 µM,11
CN(C)c1ncc(F)c(-c2cnn3ncccc23)n1,binding,1 µM,100
CC(C)CC(=O)N1CCc2nc(-c3ccc(Br)cc3)nc(N(C)Cc3ccccc3)c2C1,"cell-free assay, competition with immobilised ligand",0.1 µM,100
O=C(NCCCN1CCOCC1)c1ccc(Nc2ncc(Cl)c(-c3ccc(Cl)s3)n2)cc1,"binding, competition with immobilised ligand",1 µM,15
CN(c1ccnc(CNc2nc(Nc3ccc4c(c3)CC(=O)N4)ncc2C(F)(F)F)n1)S(C)(=O)=O,"cell-free assay, competition with immobilised ligand",1 µM,13
c1cnn2ncc(-c3ccnc(N4CCC45COC5)n3)c2c1,binding,1 µM,92
C[C@@H](c1ccc(-n2cnc3c(N)ncnc32)cc1)N1CCc2nn(C)c(Cc3ccccc3)c2C1=O,"binding, competition with immobilised ligand",0.1 µM,85
CN1CCN(c2cnc3c(C4CCN(C(=O)c5ccc(OC(F)(F)F)cc5N)CC4)ncnc3c2)CC1,"cell-free assay, competition with immobilised ligand",1 µM,96
O=C(c1ccc(Nc2ncc(Cl)c(-c3ccc(Cl)s3)n2)cc1)N1CCC(N2CCCC2)CC1,"binding, competition with immobilised ligand",1 µM,11
CN(C)c1nccc(-c2cnn3ncccc23)n1,binding,1 µM,80
CO[C@@H](C)c1c(Nc2ccc([C@@H](N(C)C(=O)C3CCS(=O)(=O)CC3)C(F)(F)F)cc2)cnc2cc(Cl)nn12,"cell-free assay, competition with immobilised ligand",1 µM,92
CNC(=O)[C@@H]1CC[C@@H](n2c(-c3ccc4cnccc4c3)nc3ccc(C(=O)NCc4cccc(C(N)=O)c4)cc32)C1,"binding, competition with immobilised ligand",1 µM,98
Cn1nc(C(=O)NCc2ccc(C(=O)O)cc2)cc1-c1ccc2[nH]ccc2c1,"cell-free assay, competition with immobilised ligand",0.1 µM,100
COc1ccnn2ncc(-c3ccnc(N(C)C)n3)c12,binding,1 µM,100
Cc1nccc(COC(=O)N2C[C@@H]3[C@@H](CNC(=O)c4ccc5[nH]nnc5c4)[C@@H]3C2)n1,"cell-free assay, competition with immobilised ligand",1 µM,100
O=C(NCC1CCOCC1)c1n[nH]cc1NC(=O)c1c(F)cccc1F,"binding, competition with immobilised ligand",1 µM,97
F[C@@H]1CCN(c2nccc(-c3cnn4ncccc34)n2)C1,binding,1 µM,100
O=C(NCc1ncc(C(F)(F)F)cc1Cl)c1ccc2c(c1)C1(CCS(=O)(=O)CC1)[C@@H](C1CC1)N2S(=O)(=O)c1ccc(F)cc1,"cell-free assay, competition with immobilised ligand",1 µM,100
